From ChEMBL document CHEMBL5579886, “Selective Degradation of MLK3 by a Novel CEP1347-VHL-02 PROTAC Compound Limits the Oncogenic Potential of TNBC” (J Med Chem, 2024)
Active and inactive are the calls of the source. The calls are words filed in the database; no cut-off is given here.

What was measured:
[1] = target: T1, von Hippel-Lindau disease tumor suppressor/Mitogen-activated protein kinase kinase kinase 11 (Homo sapiens, UniProt Q16584+P40337); test: PROTAC activity at VHL/MLK3 in human MCF7 cells assessed as protein degradation measured after 4 to 48 hrs by Western blot analysis; type: cell-based; details: dose 1.0 µM, time 4-48 hrs
T1 sequence (P40337 whole entry, looked up): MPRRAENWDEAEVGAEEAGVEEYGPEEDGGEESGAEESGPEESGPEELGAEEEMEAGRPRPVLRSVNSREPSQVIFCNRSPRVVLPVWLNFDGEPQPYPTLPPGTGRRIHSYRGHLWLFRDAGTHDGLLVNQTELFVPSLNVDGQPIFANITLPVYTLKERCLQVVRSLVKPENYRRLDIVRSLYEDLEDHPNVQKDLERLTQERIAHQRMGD
T1 sequence (Q16584 whole entry, looked up): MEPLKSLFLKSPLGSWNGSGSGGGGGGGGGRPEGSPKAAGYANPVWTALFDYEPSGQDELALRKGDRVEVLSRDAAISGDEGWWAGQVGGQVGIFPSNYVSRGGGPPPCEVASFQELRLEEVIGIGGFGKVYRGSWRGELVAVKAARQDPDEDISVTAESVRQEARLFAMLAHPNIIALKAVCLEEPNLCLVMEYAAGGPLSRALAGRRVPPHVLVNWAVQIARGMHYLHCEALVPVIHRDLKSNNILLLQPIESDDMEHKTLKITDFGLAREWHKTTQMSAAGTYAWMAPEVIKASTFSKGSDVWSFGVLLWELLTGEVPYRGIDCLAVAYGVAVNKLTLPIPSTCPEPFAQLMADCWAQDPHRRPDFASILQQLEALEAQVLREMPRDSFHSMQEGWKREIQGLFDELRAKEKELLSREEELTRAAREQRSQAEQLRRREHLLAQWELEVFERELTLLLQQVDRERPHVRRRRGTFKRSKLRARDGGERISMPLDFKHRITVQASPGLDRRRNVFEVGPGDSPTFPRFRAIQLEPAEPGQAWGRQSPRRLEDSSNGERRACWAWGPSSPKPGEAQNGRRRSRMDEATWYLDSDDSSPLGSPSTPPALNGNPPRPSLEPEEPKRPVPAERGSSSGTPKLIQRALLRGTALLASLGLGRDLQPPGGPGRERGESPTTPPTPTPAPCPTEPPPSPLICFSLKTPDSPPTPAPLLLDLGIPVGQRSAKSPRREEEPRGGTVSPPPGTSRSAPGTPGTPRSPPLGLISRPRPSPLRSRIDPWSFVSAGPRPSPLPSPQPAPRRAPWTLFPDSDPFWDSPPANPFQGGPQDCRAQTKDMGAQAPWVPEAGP
How it was run: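 MCF-7 and MDA-MB-468 cells were seeded at 100 000/well and treated with 1 μM PROTAC for 4–48 h, with DMSO as control. MLK3 was quantified by immunoblot as percent remaining, and t1/2 of degradation was derived from the time course.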

MDA-MB-468 [2] = test: Growth inhibition of human MDA-MB-468 cell spheroids in hydrogel at 1 uM incubated for 10 days; type: functional, cell-based; details: time 10.0 day
How it was run: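 4000 cells plated on top of hydrogels and grown 10 days with 1 μM PROTAC or DMSO; spheroid formation and size scored.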

MDA-MB-468 [3] = test: Inhibition of cell migration in human MDA-MB-468 cells at 1 uM incubated for 24 hrs by transwell assay; type: functional, cell-based
How it was run: (§1)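 Boyden inserts, 8 μm pores: 200 000 cells in serum-free DMEM with 1 μM PROTAC or DMSO, 20% FBS DMEM below as chemoattractant, 24 h at 37 °C, 5% CO2. Migrated cells fixed, crystal violet stained and counted by image analysis; at least three repeats.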

[4] = target: von Hippel-Lindau disease tumor suppressor/Mitogen-activated protein kinase kinase kinase 10 (Homo sapiens) (UniProt Q02779+P40337); test: PROTAC activity at VHL/MLK2 in human MDA-MB-468 cells assessed as protein degradation at 1 uM incubated for 24 hrs by immunoblot analysis; type: cell-based
von Hippel-Lindau disease tumor suppressor/Mitogen-activated protein kinase kinase kinase 10 (Homo sapiens), sequence (P40337 whole entry, looked up): as the sequence (P40337 whole entry, looked up) above
von Hippel-Lindau disease tumor suppressor/Mitogen-activated protein kinase kinase kinase 10 (Homo sapiens), sequence (Q02779 whole entry, looked up): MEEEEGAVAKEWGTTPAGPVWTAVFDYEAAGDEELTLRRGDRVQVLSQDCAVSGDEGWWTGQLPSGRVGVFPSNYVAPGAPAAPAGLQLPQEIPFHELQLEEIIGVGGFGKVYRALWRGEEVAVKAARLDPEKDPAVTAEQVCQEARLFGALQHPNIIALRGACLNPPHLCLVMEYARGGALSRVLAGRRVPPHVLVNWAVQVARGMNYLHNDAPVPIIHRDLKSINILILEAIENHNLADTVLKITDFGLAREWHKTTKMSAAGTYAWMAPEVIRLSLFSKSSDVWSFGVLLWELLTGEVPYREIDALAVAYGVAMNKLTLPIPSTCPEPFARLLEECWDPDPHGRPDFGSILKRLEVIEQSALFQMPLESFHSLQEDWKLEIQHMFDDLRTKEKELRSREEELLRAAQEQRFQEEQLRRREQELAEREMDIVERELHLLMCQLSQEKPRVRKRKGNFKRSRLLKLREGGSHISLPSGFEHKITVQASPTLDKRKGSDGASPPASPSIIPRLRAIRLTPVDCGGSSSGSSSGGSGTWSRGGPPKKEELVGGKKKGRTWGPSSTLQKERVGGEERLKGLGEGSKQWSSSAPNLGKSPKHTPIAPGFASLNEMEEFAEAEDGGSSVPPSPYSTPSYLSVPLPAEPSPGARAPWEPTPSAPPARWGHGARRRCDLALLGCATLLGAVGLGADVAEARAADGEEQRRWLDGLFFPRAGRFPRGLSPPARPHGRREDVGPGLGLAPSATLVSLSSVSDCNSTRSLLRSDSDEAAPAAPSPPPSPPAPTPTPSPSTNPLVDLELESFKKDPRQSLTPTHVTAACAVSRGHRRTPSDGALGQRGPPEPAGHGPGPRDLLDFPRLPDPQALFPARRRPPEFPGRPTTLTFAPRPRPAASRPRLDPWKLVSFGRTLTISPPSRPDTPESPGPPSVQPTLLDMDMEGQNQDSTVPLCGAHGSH
How it was run: (§2)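 Endogenous MLK1, MLK2 or MLK4 levels in MCF-7 and MDA-MB-468 cells. Cells were grown in high-glucose DMEM with 10% FBS, seeded at 100 000 cells/well and treated the next day for 24 h, with DMSO as control. Lysis was in RIPA with protease inhibitor, followed by 10% SDS-PAGE, nitrocellulose transfer and ECL immunoblot with GAPDH or β-actin as loading control.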

MCF7 [5] = test: Effect on MLK3 mRNA level in human MCF7 cells at 1 uM measured after 24 hrs by RT-qPCR analysis; type: functional, cell-based
How it was run: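 Total RNA extracted from MCF-7 and MDA-MB-468 cells 24 h after PROTAC treatment, purity and concentration checked spectrophotometrically, reverse transcribed to cDNA and MLK3 transcript quantified by RT-qPCR.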

MDA-MB-468 [6] = test: Induction of apoptosis in human MDA-MB-468 cells at 1 uM measured after 48 hrs by Annexin V-FITC/PI staining based flow cytometry; type: functional, cell-based
How it was run: (§3)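 Cells seeded at 50 000/well, treated 48 h with 1 μM PROTAC or DMSO; cells plus supernatant stained with Alexa Fluor488 Annexin V for 30 min at room temperature in the dark, PI added 5 min before flow cytometry. At least three repeats.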

MCF7 [7] = test: Inhibition of cell migration in human MCF7 cells at 1 uM incubated for 24 hrs by transwell assay; type: functional, cell-based; how it was run: as §1
[8] = target: von Hippel-Lindau disease tumor suppressor/Mitogen-activated protein kinase kinase kinase 9 (Homo sapiens) (UniProt P80192+P40337); test: PROTAC activity at VHL/MLK1 in human MDA-MB-468 cells assessed as protein degradation at 1 uM incubated for 24 hrs by immunoblot analysis; type: cell-based; how it was run: as §2
von Hippel-Lindau disease tumor suppressor/Mitogen-activated protein kinase kinase kinase 9 (Homo sapiens), sequence (P40337 whole entry, looked up): as the sequence (P40337 whole entry, looked up) above
von Hippel-Lindau disease tumor suppressor/Mitogen-activated protein kinase kinase kinase 9 (Homo sapiens), sequence (P80192 whole entry, looked up): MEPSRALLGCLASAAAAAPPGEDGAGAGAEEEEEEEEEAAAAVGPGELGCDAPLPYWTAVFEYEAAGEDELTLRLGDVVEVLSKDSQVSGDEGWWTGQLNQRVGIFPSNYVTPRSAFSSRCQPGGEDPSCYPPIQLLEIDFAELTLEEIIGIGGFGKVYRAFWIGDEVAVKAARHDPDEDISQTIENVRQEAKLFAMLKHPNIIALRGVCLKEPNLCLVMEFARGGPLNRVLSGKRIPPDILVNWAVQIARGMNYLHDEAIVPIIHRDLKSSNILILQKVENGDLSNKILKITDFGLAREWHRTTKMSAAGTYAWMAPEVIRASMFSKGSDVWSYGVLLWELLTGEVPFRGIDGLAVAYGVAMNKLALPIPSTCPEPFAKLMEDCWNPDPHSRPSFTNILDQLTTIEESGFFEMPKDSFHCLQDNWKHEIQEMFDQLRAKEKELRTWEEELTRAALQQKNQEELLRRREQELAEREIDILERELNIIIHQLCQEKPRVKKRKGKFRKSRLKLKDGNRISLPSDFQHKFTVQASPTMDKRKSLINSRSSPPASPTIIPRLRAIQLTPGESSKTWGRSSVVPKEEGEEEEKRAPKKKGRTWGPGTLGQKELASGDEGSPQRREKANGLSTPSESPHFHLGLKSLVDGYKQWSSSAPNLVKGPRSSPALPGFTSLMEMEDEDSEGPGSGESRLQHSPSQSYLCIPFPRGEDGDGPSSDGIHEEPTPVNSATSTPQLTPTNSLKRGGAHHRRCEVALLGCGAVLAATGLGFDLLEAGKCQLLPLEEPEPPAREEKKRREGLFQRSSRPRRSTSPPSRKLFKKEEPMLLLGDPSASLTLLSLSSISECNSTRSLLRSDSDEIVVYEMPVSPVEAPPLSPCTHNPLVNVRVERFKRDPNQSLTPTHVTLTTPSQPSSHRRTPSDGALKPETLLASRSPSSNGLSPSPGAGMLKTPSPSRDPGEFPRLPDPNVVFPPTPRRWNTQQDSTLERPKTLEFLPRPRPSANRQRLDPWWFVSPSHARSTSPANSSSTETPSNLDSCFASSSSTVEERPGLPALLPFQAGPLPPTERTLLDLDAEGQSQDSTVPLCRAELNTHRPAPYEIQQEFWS

MCF7 [9] = test: Effect on cell cycle in human MCF7 cells at 1 uM measured after 48 hrs by PI staining based flow cytometry; type: functional
How it was run: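 Cells seeded at 50 000/well, exposed to 1 μM PROTAC or DMSO for 48 h, trypsinized, fixed in ice-cold methanol and held at –20 °C; next day stained with PI/RNase solution and read by flow cytometry. Two independent experiments.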

[10] = target: T1, von Hippel-Lindau disease tumor suppressor/Mitogen-activated protein kinase kinase kinase 11; test: PROTAC activity at VHL/MLK3 in human MDA-MB-468 cells assessed as protein degradation at 1 uM measured after 24 hrs by immunoblot analysis; type: cell-based
How it was run: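 MCF-7 and MDA-MB-468 cells were treated for 24 h across 0.1–5 μM, with DMSO as control. MLK3 was immunoblotted and quantified as percent remaining versus concentration, from which DC50 and Dmax were derived.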

[11] = target: T1, von Hippel-Lindau disease tumor suppressor/Mitogen-activated protein kinase kinase kinase 11; test: PROTAC activity at VHL/DOX-inducible MLK3 (unknown origin) overexpressed in human A-375 cells assessed as protein degradation at 0.1 uM incubated for 24 hrs by immunoblot analysis; type: cell-based
How it was run: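 A375 cells with DOX-inducible MLK3 were seeded at 100 000/well and induced with 1 μg/mL DOX for 24 h. Eight VHL-based PROTACs were then tested at 0.1–5 μM for 24 h, with DMSO as control. MLK3 was detected by ECL immunoblot of RIPA lysates, normalised to GAPDH or β-actin.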

MCF7 [12] = test: Growth inhibition of human MCF7 cell spheroids in low-attachment surface at 1 uM incubated for 10 days; type: functional, cell-based; details: time 10.0 day
How it was run: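 Cells grown 10 days in low-attachment surface plates in medium containing 1 μM PROTAC or DMSO; spheroid growth assessed.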

MCF7 [13] = test: Induction of apoptosis in human MCF7 cells at 1 uM measured after 48 hrs by Annexin V-FITC/PI staining based flow cytometry; type: functional, cell-based; how it was run: as §3
[14] = target: von Hippel-Lindau disease tumor suppressor/Mitogen-activated protein kinase kinase kinase 21 (Homo sapiens) (UniProt P40337+Q5TCX8); test: PROTAC activity at VHL/DOX-inducible MLK4 (unknown origin) overexpressed in human A-375 cells assessed as protein degradation at 0.1 to 5 uM incubated for 24 hrs by immunoblot analysis; type: cell-based; details: dose 0.1-5 µM
von Hippel-Lindau disease tumor suppressor/Mitogen-activated protein kinase kinase kinase 21 (Homo sapiens), sequence (P40337 whole entry, looked up): as the sequence (P40337 whole entry, looked up) above
von Hippel-Lindau disease tumor suppressor/Mitogen-activated protein kinase kinase kinase 21 (Homo sapiens), sequence (Q5TCX8 whole entry, looked up): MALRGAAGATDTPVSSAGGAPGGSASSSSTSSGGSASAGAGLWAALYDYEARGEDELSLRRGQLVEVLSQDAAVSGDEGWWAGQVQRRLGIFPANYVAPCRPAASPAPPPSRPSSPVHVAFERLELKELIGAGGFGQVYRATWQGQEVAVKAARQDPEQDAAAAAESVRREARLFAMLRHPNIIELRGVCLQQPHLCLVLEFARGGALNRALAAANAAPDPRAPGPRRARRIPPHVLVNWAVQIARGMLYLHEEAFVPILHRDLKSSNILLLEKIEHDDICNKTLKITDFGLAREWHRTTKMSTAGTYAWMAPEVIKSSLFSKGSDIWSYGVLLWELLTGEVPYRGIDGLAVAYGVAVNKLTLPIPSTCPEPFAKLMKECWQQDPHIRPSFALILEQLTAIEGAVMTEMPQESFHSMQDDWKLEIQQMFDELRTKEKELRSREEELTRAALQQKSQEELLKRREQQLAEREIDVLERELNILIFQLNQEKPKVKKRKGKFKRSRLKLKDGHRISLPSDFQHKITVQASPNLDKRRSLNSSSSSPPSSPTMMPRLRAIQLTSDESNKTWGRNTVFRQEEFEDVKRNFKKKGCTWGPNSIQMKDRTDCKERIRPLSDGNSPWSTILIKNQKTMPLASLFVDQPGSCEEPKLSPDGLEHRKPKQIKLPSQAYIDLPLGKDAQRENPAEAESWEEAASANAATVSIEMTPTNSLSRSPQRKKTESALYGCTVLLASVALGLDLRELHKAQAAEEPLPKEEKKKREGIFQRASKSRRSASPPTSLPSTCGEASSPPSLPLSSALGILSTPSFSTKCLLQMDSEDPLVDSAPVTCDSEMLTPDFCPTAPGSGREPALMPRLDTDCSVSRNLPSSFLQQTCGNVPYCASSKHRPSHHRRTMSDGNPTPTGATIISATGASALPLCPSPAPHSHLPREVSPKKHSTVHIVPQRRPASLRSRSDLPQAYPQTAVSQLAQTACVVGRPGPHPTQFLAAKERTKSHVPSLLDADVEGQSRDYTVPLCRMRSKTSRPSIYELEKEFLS
How it was run: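 A375 cells carried lentiviral DOX-inducible MLK1, MLK2 or MLK4 and were grown in RPMI-1640 with 10% FBS. Cells were seeded at 100 000/well and induced with 1 μg/mL DOX. After 24 h they were treated at 0.1–5 μM for 24 h, with DMSO as control. Levels were read by ECL immunoblot of RIPA lysates, with GAPDH or β-actin loading control.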

MDA-MB-468 [15] = test: Inhibition of colony formation in human MDA-MB-468 cells at 1 uM incubated for 15 days by crystal violet staining based analysis; type: functional, cell-based; details: time 15.0 day
How it was run: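 5000 cells per 6 cm plate in triplicate with 1 μM PROTAC or DMSO, medium changed every 5 days; colonies stained with crystal violet after 14–15 days. Three independent experiments, mean ± SD, unpaired t-test against control.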

[16] = target: T1, von Hippel-Lindau disease tumor suppressor/Mitogen-activated protein kinase kinase kinase 11; test: PROTAC activity at VHL/MLK3 in human MCF7 cells assessed as half life of protein degradation at 1 uM by Western blot analysis; type: cell-based
How it was run: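 Endogenous MLK3: cells seeded at 100 000/well, treated next day with 1 μM PROTAC for 4–48 h, DMSO control; immunoblot with GAPDH or β-actin loading control. Remaining MLK3 quantified over time and t1/2 derived.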

CCSCc1ccc2c(c1)c1c3c(c4c5cc(CSCC)ccc5n5c4c1n2[C@H]1C[C@](O)(C(=O)NCCOCCOCCOCC(=O)N[C@H](C(=O)N2C[C@H](O)C[C@H]2C(=O)N[C@@H](C)c2ccc(-c4scnc4C)cc2)C(C)(C)C)[C@]5(C)O1)CNC3=O
Activity [1]: Dose-Dependent Effect | growth inhibition (GI) (MDA-MB-468 [2]): Active | inhibition (MDA-MB-468 [3]): Active | Activity [4]: inactive | Activity (MCF7 [5]): inactive | Activity (MDA-MB-468 [6]): Active | inhibition (MCF7 [7]): inactive | Activity [8]: inactive | Activity (MCF7 [9]): inactive | Activity [10]: Active | Activity [11]: Active | growth inhibition (GI) (MCF7 [12]): inactive | Activity (MCF7 [13]): inactive | Activity [14]: inactive | inhibition (MDA-MB-468 [15]): Active | T1/2 [16]: 2.5 h
